The record followed here is ChEMBL document CHEMBL2417510, “Stereoselective pharmacodynamic and pharmacokinetic analysis of sec-Butylpropylacetamide (SPD), a new CNS-active derivative of valproic acid with unique activity against status epilepticus” (J Med Chem, 2013).

Data set [1] in a line: Terminal half life in rat at 60 mg/kg, ip. Further details: dose 60 mg/kg, route intraperitoneal. The following applies: in vivo, read-out: beta t1/2 (converted). It is filed as ADME, organism-based. The method, boiled down:
(§1)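 Naive rats got a single ip dose of 60 mg/kg, formulated in multisol (propylene glycol:alcohol:water for injection, 5:1:4). Plasma concentration–time profiles were followed, and PK parameters (t1/2, CL/F, Vz/F, AUC, Cmax, tmax, MRT) were derived from them.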

Data set [2] relates to Rattus norvegicus. Briefly: Anticonvulsant activity in ip dosed albino Sprague-Dawley rat assessed as protection against pilocarpine-induced behavioral seizures administered 30 mins post seizure measured after 0.25 to 0.5 hrs. The format is functional. In outline: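 Status epilepticus was induced in rats with lithium–pilocarpine. Compound was given ip 30 min after the first observed stage 3 or greater motor seizure. The read-out was prevention of further convulsive seizures across various doses in groups of 4–8 rats.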

Data set [3] deals with Mus musculus. The data set is described as follows: Teratogenicity in SWV/Fnn mouse assessed as live fetuses at 283 mg/kg, ip on day 8.5 of gestation (reference value: 93.7 %). The format is toxicity, organism-based. More on the design: dose 283 mg/kg, route intraperitoneal. The following applies: in vivo.
The nature of data set [4]: Apparent volume of distribution […] in rat at 60 mg/kg, ip. The format is ADME, organism-based. Further details: dose 60 mg/kg, route intraperitoneal. The following applies: in vivo, read-out: Vz/F. The method, boiled down:
as §1

Data set [5] relates to Rattus norvegicus. Briefly: Anticonvulsant activity in ip dosed albino Sprague-Dawley rat assessed as protection against subcutaneous metrazol-induced seizures after 0.25 to 0.5 hrs. It is filed as functional. The method, boiled down: (§2)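 Each test was run at the previously determined time to peak effect: 0.25–0.5 h after ip dosing, or 0.5–1 h after oral dosing. Groups of 4–8 animals received various doses until at least two points fell between 0% and 100% protection or minimal toxicity.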

Data set [6] deals with Mus musculus. Briefly: Teratogenicity in SWV/Fnn mouse assessed as normal fetuses at 283 mg/kg, ip on day 8.5 of gestation (reference value: 100 %). The format is toxicity, organism-based. More on the design: dose 283 mg/kg, route intraperitoneal. The following applies: in vivo.
Data set [7] in a line: AUC in rat at 60 mg/kg, ip. It is filed as ADME, organism-based. Further details: dose 60 mg/kg, route intraperitoneal. The note with it: plasma. In outline:
as §1

A short description of data set [8]: Tmax in rat at 60 mg/kg, ip. The format is ADME, organism-based. More on the design: dose 60 mg/kg, route intraperitoneal. The following applies: in vivo. In outline:
as §1

In data set [9] the test system is Mus musculus. Briefly: Teratogenicity in SWV/Fnn mouse assessed as normal fetuses at 141 mg/kg, ip on day 8.5 of gestation (reference value: 100 %). The format is toxicity, organism-based. More on the design: dose 141 mg/kg, route intraperitoneal. The following applies: in vivo.
In data set [10] the test system is Mus musculus. The data set is described as follows: Anticonvulsant activity in ip dosed albino CF1 mouse assessed as protection against subcutaneous metrazol-induced seizures after 0.25 to 0.5 hrs. The note with it: albino CF1, 0.5 h. It is filed as functional. In outline:
as §2

Data set [11] has as its system Mus musculus. The data set is described as follows: Anticonvulsant activity in ip dosed albino CF1 mouse assessed as protection against 44 mA-current- for 3 secs induced seizures after 0.25 to 0.5 hrs by 6Hz psychomotor seizure test. The format is functional. The method, boiled down: as §2
Data set [12] can be described thus: Neurotoxicity in po dosed albino Sprague-Dawley rat assessed as minimal motor impairment after 0.5 to 1 hr. It is filed as toxicity, organism-based. The note with it: in vivo. The method, boiled down:
as §2

The nature of data set [13]: Cmax in rat at 60 mg/kg, ip. The note with it: in vivo. The format is ADME, organism-based. More on the design: dose 60 mg/kg, route intraperitoneal. In outline: as §1
Data set [14] is described as follows: Mean residence time in rat at 60 mg/kg, ip. Further details: dose 60 mg/kg, route intraperitoneal. The format is ADME, organism-based. The following applies: in vivo. The method, boiled down: as §1
Data set [15] relates to Mus musculus. The data set is described as follows: Teratogenicity in SWV/Fnn mouse assessed as resorption at 141 mg/kg, ip on day 8.5 of gestation (reference value: 6.3 %). More on the design: dose 141 mg/kg, route intraperitoneal. It is filed as toxicity, organism-based. The following applies: in vivo.
A short description of data set [16]: Apparent clearance in rat at 60 mg/kg, ip. The format is ADME, organism-based. More on the design: dose 60 mg/kg, route intraperitoneal. The following applies: in vivo. The method, boiled down: as §1
Data set [17] deals with Hippocampus. The data set is described as follows: Protection against kainic acid-induced spontaneous electrographic seizures in combined medial entorhinal cortex hippocampal brain slices of albino Sprague-Dawley rat assessed as burst rate at 100 uM after 1 week relative to control. The format is functional. In outline:
(§3)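 Rat brain slices showing spontaneous bursting were exposed to 100 μM compound. Burst rate and burst duration were expressed as % of control ± SEM.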

Data set [18] in a line: Neurotoxicity in ip dosed albino CF1 mouse assessed as minimal motor impairment after 0.25 to 0.5 hrs. It is filed as toxicity, organism-based. The following applies: in vivo. In outline:
as §2

Data set [19] is described as follows: Neurotoxicity in ip dosed albino Sprague-Dawley rat assessed as minimal motor impairment after 0.25 to 0.5 hrs. It is filed as toxicity, organism-based. The note with it: in vivo. In outline:
as §2

Data set [20] deals with Mus musculus. Briefly: Teratogenicity in SWV/Fnn mouse assessed as fetuses with neural tube defects at 283 mg/kg, ip on day 8.5 of gestation relative to vehicle-treated control. More on the design: dose 283 mg/kg, route intraperitoneal. It is filed as toxicity, organism-based. The following applies: in vivo.
Data set [21] has as its system Hippocampus. The data set is described as follows: Protection against kainic acid-induced spontaneous electrographic seizures in combined medial entorhinal cortex hippocampal brain slices of albino Sprague-Dawley rat assessed as burst duration at 100 uM after 1 week relative to control. The format is functional. In outline:
as §3

The subject of data set [22] is Mus musculus. The data set is described as follows: Teratogenicity in SWV/Fnn mouse assessed as live fetuses at 141 mg/kg, ip on day 8.5 of gestation (reference value: 93.7 %). The format is toxicity, organism-based. Further details: dose 141 mg/kg, route intraperitoneal. The note with it: in vivo.
For data set [23], the system named is Mus musculus. The data set is described as follows: Teratogenicity in SWV/Fnn mouse assessed as resorption at 283 mg/kg, ip on day 8.5 of gestation (reference value: 6.3 %). It is filed as toxicity, organism-based. More on the design: dose 283 mg/kg, route intraperitoneal. The note with it: in vivo.
Data set [24] has as its system Mus musculus. The data set is described as follows: Anticonvulsant activity in ip dosed albino CF1 mouse assessed as protection against 32 mA-current- for 3 secs induced seizures after 0.25 to 0.5 hrs by 6Hz psychomotor seizure test. It is filed as functional. The method, boiled down: as §2
Data set [25] deals with Rattus norvegicus. Briefly: Anticonvulsant activity in po dosed albino Sprague-Dawley rat assessed as protection against maximal electroshock-induced seizures after 0.5 to 1 hr. It is filed as functional. The method, boiled down: as §2
In data set [26] the test system is Mus musculus. Briefly: Anticonvulsant activity in ip dosed albino CF1 mouse assessed as protection against maximal electroshock-induced seizures after 0.25 to 0.5 hrs. It is filed as functional. The method, boiled down:
as §2

Data set [27] deals with Mus musculus. The data set is described as follows: Teratogenicity in SWV/Fnn mouse assessed as fetuses with neural tube defects at 141 mg/kg, ip on day 8.5 of gestation relative to vehicle-treated control. It is filed as toxicity, organism-based. The note with it: in vivo. More on the design: dose 141 mg/kg, route intraperitoneal.
The test system of data set [28] is Mus musculus. The data set is described as follows: Teratogenicity in SWV/Fnn mouse assessed as normal fetuses at 181 mg/kg, ip on day 8.5 of gestation (reference value: 100 %). The format is toxicity, organism-based. Further details: dose 181 mg/kg, route intraperitoneal. The note with it: in vivo.
The subject of data set [29] is Mus musculus. The data set is described as follows: Teratogenicity in SWV/Fnn mouse assessed as live fetuses at 181 mg/kg, ip on day 8.5 of gestation (reference value: 93.7 %). The note with it: in vivo. It is filed as toxicity, organism-based. More on the design: dose 181 mg/kg, route intraperitoneal.
The test system of data set [30] is Mus musculus. Briefly: Teratogenicity in SWV/Fnn mouse assessed as resorption at 301 mg/kg, ip on day 8.5 of gestation (reference value: 6.3 %). It is filed as toxicity, organism-based. More on the design: dose 301 mg/kg, route intraperitoneal. The following applies: in vivo.
Data set [31] has as its system Mus musculus. Briefly: Teratogenicity in SWV/Fnn mouse assessed as fetuses with neural tube defects at 181 mg/kg, ip on day 8.5 of gestation relative to vehicle-treated control. More on the design: dose 181 mg/kg, route intraperitoneal. The note with it: in vivo. The format is toxicity, organism-based.
Data set [32] concerns Mus musculus. Briefly: Teratogenicity in SWV/Fnn mouse assessed as resorption at 181 mg/kg, ip on day 8.5 of gestation (reference value: 6.3 %). Further details: dose 181 mg/kg, route intraperitoneal. The note with it: in vivo. The format is toxicity, organism-based.
Data set [33] relates to Mus musculus. Briefly: Teratogenicity in SWV/Fnn mouse assessed as normal fetuses at 301 mg/kg, ip on day 8.5 of gestation (reference value: 100 %). The following applies: in vivo. Further details: dose 301 mg/kg, route intraperitoneal. It is filed as toxicity, organism-based.

Broadly, the ED50 is the midpoint of the dose-response relation. Broadly, the AUC is concentration integrated over time. Low readings indicate low exposure, high ones high exposure. For orientation: Tmax means the time at which the peak concentration occurs. As a reminder, the TD50 is the 50% point of the dose-response relation for the toxic effect studied. By Cmax is commonly meant the maximum level reached in the sampled fluid or tissue. The term MRT denotes a mean duration of stay, worked out from the concentration-time curve. Usually CL/F stands for the apparent clearance, not corrected for the fraction that reaches the circulation. As for `CCC[C@@H](C(N)=O)[C@@H](C)CC` [(2R,3S)-SEC-BUTYLPROPYLACETAMIDE], in data set [1], the half-life is 1.3 h. Also, the median effective dose (ED50) in the data set on Rattus norvegicus [2] was determined as 135 mg/kg; with Rattus norvegicus [5] it was 15 mg/kg; with Mus musculus [10] it was 93 mg/kg; in the data set with Mus musculus [11], 51 mg/kg; in the data set with Mus musculus [24], 29 mg/kg; in the data set on Rattus norvegicus [25] it was 72 mg/kg. In the data set on Mus musculus [26], the 50% effective dose (ED50) stood at 95 mg/kg. Further, the Activity in the data set with Mus musculus [3] was determined as 93.5%; in the data set with Mus musculus [6], 100%; in the data set on Mus musculus [9], 100%; in the data set with Mus musculus [15] it was 8.4%; in the data set on Hippocampus [17] it was 97%; in the data set with Mus musculus [20] it was 0%. Moreover, the Activity in the data set with Hippocampus [21] is listed as 78%; in the data set on Mus musculus [22] it was 91.6%; with Mus musculus [23], 6.5%; with Mus musculus [27] it was 0%. Also, the Vd/F in [4] is 7.2 L/kg. Further, in data set [7], the exposure (AUC) came to 15200 ng·h/mL. Besides, in data set [8], the time of peak concentration (Tmax) amounted to 1 h. Moreover, the results for the TD50 in [12], in data set [18] and in data set [19] were 79 mg/kg, 67 mg/kg and 41 mg/kg, respectively. In addition, in data set [13], the highest concentration (Cmax) was 5300 ng/mL. Moreover, the MRT in data set [14] was 2.2 h. For the same molecule, in data set [16], the apparent clearance CL/F is 65 mL/min/kg.

For the molecule `CCC[C@H](C(N)=O)[C@H](C)CC` [(2S,3R)-SEC-BUTYLPROPYLACETAMIDE], the half-life in data set [1] is 0.95 h. The ED50 in the data set with Rattus norvegicus [2] was more than 130 mg/kg; in the data set with Mus musculus [11] it was less than 100 mg/kg; with Mus musculus [24], 27 mg/kg; in the data set on Rattus norvegicus [25], 106 mg/kg. In addition, the Activity in the data set with Mus musculus [3] was 90.6%; with Mus musculus [6], 100%; in the data set on Mus musculus [9], 100%; with Mus musculus [15] it was 7.4%; with Hippocampus [17], 91%; in the data set on Mus musculus [20] it was 0%. Besides, the Activity in the data set on Hippocampus [21] turned out to be 90%; with Mus musculus [22], 92.6%; in the data set with Mus musculus [23], 9.4%; with Mus musculus [27], 0%. Further, the Vd/F in data set [4] stood at 6.3 L/kg. For the same molecule, in data set [7], the AUC is 12600 ng·h/mL. In addition, the time of peak concentration (Tmax) in data set [8] was 0.5 h. Further, the TD50 was 105 mg/kg in data set [12] and more than 75 mg/kg in [18]. In [13], the peak level (Cmax) was 8000 ng/mL. Moreover, the MRT in [14] came to 1.5 h. Moreover, the apparent clearance CL/F in data set [16] is 76.7 mL/min/kg.

Take `CCCC(CCC)C(=O)[O-].[Na+]` [VALPROATE SODIUM]: the Activity with Mus musculus [28] amounted to 100%; in the data set on Mus musculus [29] it was 92.3%; with Mus musculus [30], 13.6%; in the data set with Mus musculus [31] it was 0%; in the data set with Mus musculus [32], 7.7%; in the data set on Mus musculus [33], 99%.
